Casp6 inh = human caspase-6 inhibitors, primary screen, biochemical, VEID-R110 fluorescence, single point, set 2. P55212. purified caspase-6, Z-VEID-R110 cleavage fluorescence. inhibition, % at 12.5 µM. 350,000 compounds, 0.53% hits. AID 686996, 2013;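 active means mean inhibition across replicates at least about 35%, with every replicate also reaching that limit, limit read from the data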
Scp1 inh = Scp-1 phosphatase inhibitors, primary screen, biochemical, colorimetric, uHTS. 340,000 compounds, 0.88% hits. Recombinant Scp1, phosphopeptide, malachite green phosphate absorbance. Carboxy-terminal domain RNA polymerase II polypeptide A small phosphatase 1 (Homo …. AID 493091, 2011. inhibition, % at 20 µM;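 active means inhibition above about 50% at 20 µM, limit read from the data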
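System: SCP-1 catalytic domain; Reagent: Phospho 17-mer peptide substrate; Doses: one concentration, 20 µM, with 1.0% DMSO; Incubation: 45 min room-temperature reaction, 5 min colour, 30 min stabiliser; Signal: Phosphate-binding colour reagent, absorbance read at 630 nm.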
SUMO1 PPI mod = modulators of SUMO1 protein-protein interactions, primary screen, biochemical, uHTS | SUMO1 binding to a labelled peptide, TR-FRET, 1 h | Small ubiquitin-related modifier 1 (Homo sapiens), P63165 | inhibition, % at 20 µM | 360,000 compounds, 0.33% hits | AID 602429, 2012; in the data active means inhibition above about 37%
Target sequence (P63165 whole entry, looked up): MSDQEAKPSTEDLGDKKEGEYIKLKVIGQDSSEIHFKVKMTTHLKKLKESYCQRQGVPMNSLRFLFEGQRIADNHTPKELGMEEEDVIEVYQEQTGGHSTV
STEP inh = STEP phosphatase inhibitors, primary screen, biochemical, fluorescence intensity, uHTS. Tyrosine-protein phosphatase non-receptor type 5 (Homo sapiens), P54829. recombinant STEP, OMFP fluorogenic substrate. inhibition, % at 20 µM. 360,000 compounds, 0.25% hits. AID 588621, 2011;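 active means inhibition at 20 µM, scaled per plate between control wells, above about 37%, limit read from the data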
Target sequence (P54829 whole entry, looked up): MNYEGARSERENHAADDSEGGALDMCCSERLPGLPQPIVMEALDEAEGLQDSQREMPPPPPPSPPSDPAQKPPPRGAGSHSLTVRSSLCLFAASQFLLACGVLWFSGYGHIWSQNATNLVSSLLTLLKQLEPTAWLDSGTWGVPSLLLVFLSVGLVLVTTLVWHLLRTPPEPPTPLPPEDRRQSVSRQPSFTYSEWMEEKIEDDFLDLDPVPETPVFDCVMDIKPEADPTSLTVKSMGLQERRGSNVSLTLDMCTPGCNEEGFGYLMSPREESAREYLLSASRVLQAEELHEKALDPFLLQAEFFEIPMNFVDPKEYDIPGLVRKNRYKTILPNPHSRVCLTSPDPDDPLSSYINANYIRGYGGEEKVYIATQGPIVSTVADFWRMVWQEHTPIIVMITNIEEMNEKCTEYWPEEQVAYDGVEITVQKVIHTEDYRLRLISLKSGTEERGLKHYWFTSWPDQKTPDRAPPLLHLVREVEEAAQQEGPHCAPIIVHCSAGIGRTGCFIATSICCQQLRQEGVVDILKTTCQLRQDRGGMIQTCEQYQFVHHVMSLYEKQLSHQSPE
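Test system: STEP tyrosine phosphatase / Reagent: OMFP at 25 µM / Doses: 20 µM, 1% DMSO / Read-out: percent inhibition scaled to no-enzyme and uninhibited-enzyme controls, plate-pattern corrected / Detection: FITC-channel fluorescence of OMFP product / Medium: Bis-Tris buffer pH 6.0, 2.5 mM DTT, 0.005% Tween 20 / Schedule: 20 min at room temperature, dark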
DNMT1 inh = human DNMT1 methyltransferase inhibitors, primary screen, biochemical, molecular beacon, fluorescence, HinP1I cleavage, uHTS. inhibition (reported as % activation of signal), % at 10 µM. 360,000 compounds, 0.83% hits; in the data active means inhibition above about 50%
LMPTP inh = LMPTP phosphatase inhibitors, primary screen, biochemical, fluorescence intensity, uHTS; Low molecular weight phosphotyrosine protein phosphatase (Homo sapiens), P24666; recombinant LMPTP-A, OMFP fluorogenic substrate; inhibition, % at 20 µM; 360,000 compounds, 0.22% hits;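 active means compounds that cut the enzyme signal by at least half of the control window in the single-dose screen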
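Test system: LMPTP-A, protein tyrosine phosphatase of low molecular weight; Input: 0.625 nM enzyme; Incubation: 50 min dark incubation at room temperature; Signal: endpoint fluorescence intensity from OMFP dephosphorylation; Read-out basis: % inhibition versus control wells.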
Scp1 confirm = Scp-1 phosphatase inhibitors, retest, confirmation, biochemical, colorimetric, single concentration; shares compounds with Scp1 inh; recombinant SCP-1 catalytic domain, phosphate release, malachite green absorbance; inhibition, % at 20 µM; 2,500 compounds, 61% hits; AID 540281, 2011
Scp-1 MG ctr = colorimetric readout interference by compounds, confirmation, artefact control for Scp-1 inhibitor project, biochemical, single concentration | shares compounds with Scp1 inh | Colorimetric interference counterscreen, malachite green absorbance 630 nm | apparent inhibition (interference), % at 20 µM | 2,500 tested, under 10 active;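 further: compounds added after enzyme reaction finished so only phosphate colour detection is probed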
Scp1 DSF = Scp-1 binding by thermal shift, confirmation, orthogonal assay for Scp-1 inhibitor project, biophysical, differential scanning fluorimetry; Recombinant SCP1, Sypro Orange thermal shift Tm; shares compounds with Scp1 inh; 1,500 compounds, 25% hits; thermal shift relative to vanadate control, % at 40 µM;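 active means substances whose mean melting-temperature shift, as a percentage of the reference inhibitor's shift, reaches about 5.3%, limit read from the data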
Each line names hits and unclear results; the compound was inactive in the other large screens (follow-up assays come after a bar, where shown). Compounds with a hit are over-represented: about 1.7% of the library has one in this group of screens.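 How the source made its calls, unless noted: active means inhibition of at least 30% at 20 µM; inactive means the rest.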

O=C(Cn1c(=O)oc2cc(S(=O)(=O)N3CCCC3)ccc21)N1CCN(c2ccccc2)CC1	Scp1 inh 69 | Scp1 confirm inactive | Scp-1 MG ctr inactive
C=CCNC(=O)C1CC(=O)N(c2ccc(OCc3ccc(F)cc3)cc2)C1 (stereo unspecified)	none
CC(C)(C)CN1CCNC[C@H]1Cc1cccc2ccccc12	none
COc1ccc(CN2CCN(C(=O)Cn3nc(C(=O)O)c4ccccc4c3=O)CC2)cc1F	Scp1 inh 57 (no result: Casp6 inh) | Scp1 confirm inactive | Scp-1 MG ctr inactive
N=C1/C(=C\c2ccc(Br)o2)C(=O)N=C2SC(CC(=O)N3CCOCC3)=NN12	Casp6 inh 61.5, Scp1 inh 78.0 | Scp1 confirm 36.3 | Scp-1 MG ctr inactive | Scp1 DSF 6.8
CO[C@@H]1CN(C)C(=O)c2cc(C#N)ccc2OCC[C@H]2CC[C@@H](OC)[C@@H](CN(C)C(=O)[C@H]1C)O2	none (no result: Scp1 inh, SUMO1 PPI mod, STEP inh, DNMT1 inh, LMPTP inh)
COc1ccc([N+](=O)[O-])cc1CSc1ccccn1	Scp1 inh 61 | Scp1 confirm inactive | Scp-1 MG ctr inactive
O=C(Cn1c2[n+](c3ccc(C(F)(F)F)cc31)CCCCC2)Nc1ccccc1	Scp1 inh 62 | Scp1 confirm inactive | Scp-1 MG ctr inactive
CCOc1cc(N2CCOCC2)c(OCC)cc1NC(=O)c1ccc(S(C)(=O)=O)cc1	none
O=C(Cc1ccccc1)N/N=C/c1ccc(OC(=O)/C=C\c2ccco2)cc1	none (no result: Casp6 inh)
C/C(=N\Nc1nc2ccccc2nc1C)c1ccccc1O	none
O=c1c(O)c(-c2ccc(O)cc2)oc2cc(O)cc(O)c12	Scp1 inh 53 | Scp1 confirm 54 | Scp-1 MG ctr inactive | Scp1 DSF 9.2
Cc1c(/N=C/c2ccco2)n(Cc2ccccc2)c2ccccc12	none (no result: Casp6 inh)
C[C@H]1CN([C@@H](C)CO)C(=O)c2cc(C#CCN(C)C)cnc2O[C@@H]1CN(C)C(=O)CCN1CCCCC1	none (no result: Scp1 inh, SUMO1 PPI mod, STEP inh, DNMT1 inh, LMPTP inh)
CCOC(=O)C1CCCN(C(=O)c2ccc(CS(=O)(=O)c3ccc(C)cc3)o2)C1 (stereo unspecified)	Scp1 inh 57 (no result: Casp6 inh) | Scp1 confirm 55 | Scp-1 MG ctr inactive | Scp1 DSF inactive
O=C(CSc1ccc(Cl)cc1)Nc1cccc(-c2nc3ccccc3[nH]2)c1	none (no result: Casp6 inh)
O=C(COC(=O)COc1ccc(Br)cc1)Nc1cccnc1Cl	Scp1 inh 58 | Scp1 confirm inactive | Scp-1 MG ctr inactive
COc1ccc2[nH]c(=O)c(C(=O)O)cc2c1	none
S=c1[nH]nc(-c2ccc(Cl)cc2Cl)n1Cc1ccccc1	none
CCOC(=O)COc1ccccc1/C=N\NC(=O)c1cc2c(ccc3ccccc32)o1	Scp1 inh 84 | Scp1 confirm 39 | Scp-1 MG ctr inactive | Scp1 DSF inactive
C[C@@H]1CN([C@H](C)CO)C(=O)c2cccc(NC(=O)c3nc4ccccc4s3)c2O[C@@H]1CN(C)CC1CC1	none (no result: Scp1 inh, SUMO1 PPI mod, STEP inh, DNMT1 inh, LMPTP inh)
CS(=O)(=O)c1ccc(-c2sc3cc4c(cc3c2C(=O)NN2CCOCC2)OCO4)cc1	Scp1 inh 101 | Scp1 confirm 86 | Scp-1 MG ctr inactive | Scp1 DSF inactive
O=C(Nc1ccncc1)c1sc2ccccc2c1Cl	none
Cn1c(SCC(=O)N/N=C/C=C\c2ccco2)nc2ccccc21	Scp1 inh 84.0, DNMT1 inh 53.7 (no result: Casp6 inh) | Scp1 confirm 62.0 | Scp-1 MG ctr inactive | Scp1 DSF inactive
CC1=C(C#N)C(Nc2cc(C)ccn2)(C(F)(F)F)C(=O)N1 (stereo unspecified)	none (no result: Casp6 inh)
CC(C)CCC(C(=O)NC(C)c1ccccc1)C(=O)NC(C)c1ccccc1 (stereo unspecified)	Scp1 inh 91.6, LMPTP inh 51.8 | Scp1 confirm 57.4 | Scp-1 MG ctr inactive | Scp1 DSF inactive
O=C(c1cccc(Br)c1)N1CCCc2ccccc21	none
CSc1ccc(CCNC(=O)CSc2ccsc2[N+](=O)[O-])cc1	Scp1 inh 51 (no result: Casp6 inh) | Scp1 confirm 55 | Scp-1 MG ctr inactive | Scp1 DSF 7.5
COc1ccc(C(=O)OCC(=O)NC2CC2)cc1S(=O)(=O)Nc1ccc(C)cc1	none
O=C(O)c1cccc(N2C(=O)c3cccc4cccc(c34)C2=O)c1	none
COc1ccccc1C(=O)Nc1ccc2c(c1)C(=O)N(C)[C@H]1CC[C@H](CC(=O)NCc3ccc(Cl)c(Cl)c3)O[C@H]1CO2	none (no result: Scp1 inh, SUMO1 PPI mod, STEP inh, DNMT1 inh, LMPTP inh)
O=C1C(=Cc2ccco2)C(=O)c2ccccc21	none (no result: Casp6 inh)
COCCn1c(C)cc(C(=O)COC(=O)c2cccc(O)c2)c1C	none
Cc1ccc(C(=O)OCC(=O)c2ccc(CC(=O)N3CCOCC3)s2)cc1C	Scp1 inh 55 | Scp1 confirm 57 | Scp-1 MG ctr inactive | Scp1 DSF inactive
COc1cccc(N2[C@@H](CC(=O)O)c3cc(C(F)(F)F)ccc3S2(=O)=O)c1	Scp1 inh 104 | Scp1 confirm 69 | Scp-1 MG ctr inactive | Scp1 DSF inactive
Cc1ccc(C(=O)N2CCN(c3ncnc4c(C)csc34)CC2)cc1	Scp1 inh 58 | Scp1 confirm inactive | Scp-1 MG ctr inactive
Cc1ccccc1-c1ccc(C(=O)Nc2cccc(F)c2)o1	none
C[C@H](NC(=O)C[C@@H]1C=C[C@@H](NS(=O)(=O)c2cccc(F)c2)[C@H](CO)O1)c1ccccc1	none (no result: Scp1 inh, SUMO1 PPI mod, STEP inh, DNMT1 inh, LMPTP inh)

High-throughput results deposited in PubChem BioAssay by several laboratories.
